Assay results collected from several papers.
Protocols differ between the studies behind these lines.
BMP2K: BMP-2-inducible protein kinase (BMP2K, Homo sapiens, UniProt Q9NSY1)
MTNR1A: Melatonin receptor type 1A (MTNR1A, Homo sapiens, UniProt P48039)
HTR2C: 5-hydroxytryptamine receptor 2C (HTR2C, Homo sapiens, UniProt P28335)
murC: UDP-N-acetylmuramate--L-alanine ligase (murC, Escherichia coli K-12, UniProt P17952)
Trypanothione synthetase: Trypanothione synthetase (Trypanosoma cruzi, UniProt Q9GT49)
Grm1: Metabotropic glutamate receptor 1 (Grm1, Rattus norvegicus, UniProt P23385)
BRWD3: BRWD3 (Homo sapiens, UniProt Q6RI45)

With O=C(Nc1cccc(Nc2ncc(Br)c(NCCc3cnc[nH]3)n2)c1)N1CCCC1 the remaining activity was 2% (BMP2K; enzyme activity, inhibitor, radiometric; 1 µM).
COc1cc2c(CCNC(C)=O)c[nH]c2cc1I has an Emax of 98% (MTNR1A; cAMP, agonist, TR-FRET; CHO-K1; 20 min).
For Oc1cccc(Nc2nc(-c3ccc(F)cc3F)cs2)c1, the inhibition was 17.4% (HTR2C; ligand displacement, radioligand; 10 µM).
c1cc(CN2CCOCC2)cc(Nc2ncc(C3CC3)c(NCCc3c[nH]cn3)n2)c1 gave a remaining activity of 18% (BMP2K; enzyme activity, inhibitor, radiometric; 1 µM).
For CCc1ccc2scc(CCNC(C)=O)c2c1, the Emax was 75% (MTNR1A; β-arrestin recruitment, agonist; CHO-K1; 90 min).
The remaining activity of O=C(NCCCNc1nc(Nc2cccc(NC(=O)N3CCCC3)c2)ncc1I)c1cccs1 is reported as 1% (BMP2K; enzyme activity, inhibitor, radiometric; 1 µM).
With O=C(Nc1ccc(C=NNS(=O)(=O)c2ccc3ccccc3c2)cc1)c1ccccc1Br the remaining activity was 41% (murC; enzyme activity, inhibitor, absorbance; 100 µM).
CCN(Cc1ccccc1C(F)(F)F)C(=O)C1CCN(S(=O)(=O)c2ccc3[nH]ncc3c2)CC1 gave an inhibition of 11% (B2 bradykinin receptor (BDKRB2, Homo sapiens, UniProt P30411); ligand displacement, radioligand; 10 µM).
The inhibition of CN1CCN(CCNC(=O)CN2C(=O)Cc3c([nH]c4ccc(Br)cc34)-c3ccc(Cl)cc32)CC1 is reported as 16.8% (Trypanothione synthetase; enzyme activity, inhibitor, absorbance; 30 µM).
For O=C(c1ccc(F)cc1)N(Cc1ccccc1)C1CCCCC1, the inhibition was 20% (Substance-P receptor (TACR1, Homo sapiens, UniProt P25103); cell-free assay; 10 µM).
With FC(F)(F)Oc1cccc(-c2cnc3ccc(-c4ccncc4)nn23)c1 the activity vs control was 93% (Serine/threonine-protein kinase SIK3 (SIK3, Homo sapiens, UniProt Q9Y2K2); enzyme activity, inhibitor, radiometric; 1 µM).
NNC(=O)CN1C(=O)Cc2c([nH]c3ccc(Br)cc23)-c2ccc(Cl)cc21 has an inhibition of 10.1% (Trypanothione synthetase; enzyme activity, inhibitor, absorbance; 30 µM).
The remaining activity of N#Cc1ccc(COc2ccccc2C=NNS(=O)(=O)Cc2ccccc2)cc1 is reported as 100% (murC; enzyme activity, inhibitor, absorbance; 100 µM).
For NS(=O)(=O)c1ccc(CNc2nc(Nc3cccc(NC(=O)N4CCCC4)c3)ncc2Br)cc1, the remaining activity was 1% (BMP2K; enzyme activity, inhibitor, radiometric; 1 µM).
For COc1cc(NC(C)=O)c(Cl)cc1C(=O)Nc1nccs1, the inhibition was 48.8% (HTR2C; ligand displacement, radioligand; 10 µM).
For O=C(Nc1ccc(N2C(=O)c3ccccc3C2=O)c(Cl)c1)c1ncccc1Cl, the Emax was 77% (Grm1; calcium signal, positive allosteric modulator; T-REx-293).
For N#Cc1ccc(COc2ccccc2C=NNS(=O)(=O)Cc2ccccc2F)cc1, the remaining activity was 59% (murC; enzyme activity, inhibitor, absorbance; 100 µM).
COc1ccc2[nH]cc(CCNC(C)=O)c2c1I gave an Emax of 90% (MTNR1A; cAMP, agonist, TR-FRET; CHO-K1; 20 min).
The remaining signal of Cc1ccc(C(=O)Nc2ccc(CN3CCN(C)CC3)c(C(F)(F)F)c2)cc1C#Cc1cnc2cccnn12 is reported as 85% (Ephrin type-B receptor 6 (EPHB6, Homo sapiens, UniProt O15197); cell-free assay; 23.5 nM).
The remaining activity of O=C(Nc1ccc(C=NNS(=O)(=O)c2ccc3ccccc3c2)cc1)c1ccccc1 is reported as 97% (murC; enzyme activity, inhibitor, absorbance; 100 µM).
O=C(Nc1ccc(N2C(=O)c3ccccc3C2=O)c(Cl)c1)c1ncccc1O gave an Emax of 105% (Grm1; calcium signal, positive allosteric modulator; T-REx-293).
The Emax of COc1cc2c(CCNC(C)=O)c(I)[nH]c2cc1[N+](=O)[O-] is reported as 92% (MTNR1A; cAMP, agonist, TR-FRET; CHO-K1; 20 min).
The ΔTm of C[S+]([O-])c1ccc(-c2nc(-c3ccncc3)c(-c3ccc(F)cc3)[nH]2)cc1 (centres unmarked) is reported as 0.55 °C (BRWD3; thermal stability, DSF; 10 µM).
For COc1cc(I)c2[nH]cc(CCNC(C)=O)c2c1, the Emax was 39% (MTNR1A; GTPγS binding, agonist, radiometric; cell membranes).
O=C(CN1C(=O)Cc2c([nH]c3ccc(Br)cc23)-c2ccc(Cl)cc21)N1CCCCC1 gave an inhibition of 7.1% (Trypanothione synthetase; enzyme activity, inhibitor, absorbance; 30 µM).
With CCCOc1ccc(OC)c(F)c1C(=O)c1ccc(C(=O)N[C@@H]2CNC[C@H]2NC(=O)c2ccc3[nH]ncc3c2)cc1 the remaining activity was 25% (Rho-associated protein kinase 2 (ROCK2, Homo sapiens, UniProt O75116); enzyme activity, inhibitor; 0.1 µM).
COc1ccc2ncn(CCNC(C)=O)c2c1 has an Emax of 53% (MTNR1A; GTPγS binding, agonist, radiometric; cell membranes).
For NS(=O)(=O)c1ccc(CNc2nc(Nc3cccc(NC(=O)N4CCCC4)c3)ncc2C2CC2)cc1, the remaining activity was 64% (BMP2K; enzyme activity, inhibitor, radiometric; 1 µM).
The inhibition of CNC(=O)CN1C(=O)Cc2c([nH]c3ccc(Br)cc23)-c2ccc(Cl)cc21 is reported as 22.8% (Trypanothione synthetase; enzyme activity, inhibitor, absorbance; 30 µM).
The remaining signal of Nc1ncnc2occ(-c3ccc(NC(=O)Nc4cc(C(F)(F)F)ccc4F)cc3)c12 is reported as 0% (Receptor-type tyrosine-protein kinase FLT3 (FLT3, Homo sapiens, UniProt P36888, R834Q); cell-free assay, inhibitor; 20 µM).
The remaining activity of Cc1nn(CC(F)(F)F)cc1Nc1ncc(Br)c(NCCc2cnc[nH]2)n1 is reported as 47% (BMP2K; enzyme activity, inhibitor, radiometric; 1 µM).
For O=C(Cc1ccc2c(c1)OCO2)Oc1ccccc1C=NNS(=O)(=O)c1ccc2ccccc2c1, the remaining activity was 57% (murC; enzyme activity, inhibitor, absorbance; 100 µM).
Oc1ccc(-c2nc(-c3ccncc3)c(-c3ccc(F)cc3)[nH]2)cc1 has a ΔTm of 0.66 °C (BRWD3; thermal stability, DSF; 10 µM).
O=C(NCCCNc1nc(Nc2cccc(NC(=O)N3CCCC3)c2)ncc1C1CC1)C1CCC1 gave a remaining activity of 8% (BMP2K; enzyme activity, inhibitor, radiometric; 1 µM).
COc1ccc2c(c1)C(CNC(N)=O)Cc1ccccc1C2 (centres unmarked) gave an Emax of 8% (MTNR1A; GTPγS binding, agonist, radiometric; cell membranes).
